B1: Thymidine kinase (Varicella-zoster virus), P0C0E6 (protein)
chain: MSTDKTDVKMGVLRIYLDGAYGIGKTTAAEEFLHHFAITPNRILLIGEPLSYWRNLAGEDAICGIYGTQTRRLNGDVSPEDAQRLTAHFQSLFCSPHAIMHAKISALMDTSTSDLVQVNKEPYKIMLSDRHPIASTICFPLSRYLVGDMSPAALPGLLFTLPAEPPGTNLVVCTVSLPSHLSRVSKRARPGETVNLPFVMVLRNVYIMLINTIIFLKTNNWHAGWNTLSFCNDVFKQKLQKSECIKLREVPGIEDTLFAVLKLPELCGEFGNILPLWAWGMETLSNCLRSMSPFVLSLEQTPQHAAQELKTLLPQMTPANMSSGAWNILKELVNAVQDNTS

Key:
[1] = biological target: T1, Thymidine kinase (Varicella-zoster virus, UniProt P0C0E6); experiment: Displacement of [CH3-3H]deoxythymidine from Varicella zoster virus recombinant thymidine kinase after 30 mins; set-up: species or system Human alphaherpesvirus 3
T1 sequence (P0C0E6 whole entry): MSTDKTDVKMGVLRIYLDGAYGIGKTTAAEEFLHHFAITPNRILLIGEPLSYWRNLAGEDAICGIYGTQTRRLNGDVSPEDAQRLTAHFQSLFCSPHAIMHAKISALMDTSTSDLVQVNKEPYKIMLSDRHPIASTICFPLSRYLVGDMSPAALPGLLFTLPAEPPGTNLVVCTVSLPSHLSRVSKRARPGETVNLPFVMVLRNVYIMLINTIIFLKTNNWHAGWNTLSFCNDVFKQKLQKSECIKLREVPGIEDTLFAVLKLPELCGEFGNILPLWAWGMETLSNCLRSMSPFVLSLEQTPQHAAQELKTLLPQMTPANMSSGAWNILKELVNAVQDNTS
Summary of the method: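 Inhibition of VZV TK phosphorylation of 1 µM [CH3-3H]dThd (0.1 µCi) in 50 mM Tris-HCl pH 8.0, 2.5 mM MgCl2, 10 mM DTT, 2.5 mM ATP, 10 mM NaF, 1 mg/mL BSA. Reaction started with enzyme, 37 °C for 30 min. Product captured on DE-81 discs, washed in ammonium formate then ethanol, and counted by scintillation. IC50 is the concentration inhibiting phosphorylation by 50%.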

[2] = biological target: T2, Thymidine kinase (Varicella-zoster virus) (UniProt P0C0E6); experiment: Ratio of Vmax to Km for Varicella zoster virus recombinant thymidine kinase; settings: Human alphaherpesvirus 3
T2 sequence (whole entry): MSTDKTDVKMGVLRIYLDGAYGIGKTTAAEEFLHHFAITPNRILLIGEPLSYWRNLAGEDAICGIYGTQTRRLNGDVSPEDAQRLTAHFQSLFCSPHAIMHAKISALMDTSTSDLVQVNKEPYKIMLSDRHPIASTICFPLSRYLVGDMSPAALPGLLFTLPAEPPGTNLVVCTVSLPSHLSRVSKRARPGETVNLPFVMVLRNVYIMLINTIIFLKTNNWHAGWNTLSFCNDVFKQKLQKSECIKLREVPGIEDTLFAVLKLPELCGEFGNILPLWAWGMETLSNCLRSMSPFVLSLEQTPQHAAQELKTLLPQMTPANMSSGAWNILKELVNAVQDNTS
Summary of the method: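 Km and Vmax for each compound as VZV TK substrate, from monophosphate formation at 0.5, 2, 5 and 12.5 µM compound. Enzyme in Tris-HCl pH 8 with 2.5 mM ATP and MgCl2, 37 °C, 60 min. Product quantified by reversed-phase HPLC with fluorescence detection (ex 340/em 415 nm).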

[3] = tested on: Human alphaherpesvirus 3; experiment: Antiviral activity against Varicella zoster virus OKA infected human HEL cells assessed as reduction in viral plaque formation after 5 days; assay type: functional, cell-based; settings: Human alphaherpesvirus 3, strain Oka vaccine, 120 h
Summary of the method: (§1)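 Confluent HEL cells infected with VZV at 20 PFU/well for 2 h. Residual virus removed, then compound added at varying concentrations in duplicate. Plaques counted after 5 days.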

[4] = tested on: Human alphaherpesvirus 3; experiment: Antiviral activity against thymidine kinase deficient Varicella zoster virus 07/1 infected human HEL cells assessed as reduction in viral plaque formation after 5 days; assay type: functional, organism-based; settings: Human alphaherpesvirus 3, 07/1, HEL, 120 h; summary of the method: as §1
[5] = Cytotoxicity against human HEL cells assessed as alteration of cell morphology by microscopy; assay type: cell-based
Summary of the method: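 Confluent human embryonic lung (HEL) cell cultures, run in parallel with a VZV plaque-reduction assay. Compound added at varying concentrations in duplicate. Cells were examined by microscope for altered morphology. MCC is the lowest compound concentration that gives a microscopically detectable change in cell morphology.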

[6] = tested on: Human alphaherpesvirus 3; experiment: Antiviral activity against Varicella zoster virus YS infected human HEL cells assessed as reduction in viral plaque formation after 5 days; assay type: functional, organism-based; settings: Human alphaherpesvirus 3, YS, 120 h
Summary of the method: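 Confluent HEL cells infected with VZV at 20 PFU/well for 2 h. Residual virus removed, then compound added at varying concentrations in duplicate. Plaques counted after 5 days. EC50 is the concentration reducing plaque formation by 50% versus untreated controls.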

[7] = substrate: CCCCCc1ccc(-c2cc3cn([C@@H]4O[C@H](CO)[C@@H](O)C4(F)F)c(=O)nc3o2)cc1; experiment: (§2) Activity at Varicella zoster virus recombinant thymidine kinase assessed as 5-monophosphate BCNA formation after 60 mins by HPLC; settings: Human alphaherpesvirus 3
Summary of the method: (§3)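 VZV TK (1.5 pg) in 50 mM Tris-HCl pH 8, 2.5 mM MgCl2, 10 mM DTT, 2.5 mM ATP, 10 mM NaF; compound at 0.5, 2, 5 and 12.5 µM in DMSO; 37 °C for 60 min. Stopped in ice-cold methanol and centrifuged. Reversed-phase HPLC with ion-pairing phosphate buffer/acetonitrile gradient; nucleoside and 5'-monophosphate quantified by fluorescence (ex 340, em 415 nm).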

[8] = substrate: CCCCCc1ccc(-c2cc3cn([C@@H]4O[C@H](CO)[C@@H](O)[C@@H]4F)c(=O)nc3o2)cc1; experiment: as §2; settings: Human alphaherpesvirus 3; summary of the method: as §3
[9] = substrate: CCCCCc1ccc(-c2cc3cn([C@@H]4O[C@H](CO)[C@@H](O)[C@H]4F)c(=O)nc3o2)cc1; experiment: as §2; settings: Human alphaherpesvirus 3; summary of the method: as §3
[10] = substrate: CCCCCc1ccc(-c2cc3cn([C@H]4C[C@H](O)[C@@H](CO)O4)c(=O)nc3o2)cc1; experiment: as §2; settings: Human alphaherpesvirus 3; summary of the method: as §3

Row | Molecule | IC50 [1] | Ratio [2] | EC50 [3] | EC50 [4] | MCC [5] | EC50 [6] | Km [7] | Vmax [7] | Km [8] | Vmax [8] | Km [9] | Vmax [9] | Km [10] | Vmax [10]
1 | CCCCCc1ccc(-c2cc3cn([C@@H]4O[C@H](CO)[C@@H](O)[C@H]4F)c(=O)nc3o2)cc1 | 2.7 µM | 7.2 | 0.75 µM | > 20 µM | > 50 µM |  |  |  |  |  |  |  |  | 
2 | CCCCCc1ccc(-c2cc3cn([C@@H]4O[C@H](CO)[C@@H](O)C4(F)F)c(=O)nc3o2)cc1 | 13 µM | 14 | 1.5 µM | > 50 µM | ≥ 50 µM | 6.7 µM |  |  |  |  |  |  |  | 
3 | CCCCCc1ccc(-c2cc3cn([C@@H]4O[C@H](CO)[C@@H](O)[C@@H]4F)c(=O)nc3o2)cc1 | 38 µM | 45 | 0.007 µM | > 50 µM | > 50 µM | 0.011 µM |  |  |  |  |  |  |  | 
4 | CCCCCc1ccc(-c2cc3cn([C@H]4C[C@H](O)[C@@H](CO)O4)c(=O)nc3o2)cc1 [CF1743] | 3.3 µM |  |  |  | ≥ 50 µM |  |  |  |  |  |  |  |  | 
5 | B1 |  |  |  |  |  |  | 0.95 µM | 14 µM/h | 1.11 µM | 50 µM/h | 0.47 µM | 3.4 µM/h | 1.58 µM | 22 µM/h

Source: ChEMBL document CHEMBL1156114 (Bioorg Med Chem Lett, 2009)
